Converted amounts (≈) assume the structure as drawn.
Experiments:
Assay type in all cases: functional
[1] = test system: Anaerocolumna aminovalerica; assay: Antibacterial activity against Clostridium aminovalericum isolated from patient with diabetic foot infection after 44 to 48 hrs by agar dilution method
Method in brief: (§1)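 CLSI M11-A7 agar dilution: serial twofold drug dilutions made on the test day and added to molten agar. Spots of 10^5 CFU were applied by replicator, with drug-free control plates inoculated before and after each set. Incubation was 44 to 48 h at 37°C in an anaerobic chamber. MIC was the lowest concentration giving no growth or a marked change in growth versus controls.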

[2] = test system: Staphylococcus haemolyticus; assay: Antibacterial activity against Staphylococcus haemolyticus isolated from patient with diabetic foot infection assessed as percent resistant isolates after 18 to 24 hrs by broth microdilution method
[3] = test system: Staphylococcus lugdunensis; assay: Antibacterial activity against Staphylococcus lugdunensis isolated from patient with diabetic foot infection assessed as percent resistant isolates after 18 to 24 hrs by broth microdilution method
Method in brief: (§2)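 Aerobes subcultured on Trypticase soy blood agar, then broth microdilution in cation-adjusted Mueller-Hinton broth. Trays prepared in-house with twofold dilutions and stored at −70°C. Overnight colonies suspended to about 5 × 10^5 CFU/ml final. Read after 18 to 24 h at 37°C. QC strains included S. aureus ATCC 29213 and E. coli ATCC 25922.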

Klebsiella aerogenes [4] = assay: Antibacterial activity against Enterobacter aerogenes isolated from patient with diabetic foot infection after 18 to 24 hrs by broth microdilution method
Method in brief: (§3)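 Isolates were subcultured on Trypticase soy blood agar and tested by broth microdilution in cation-adjusted Mueller-Hinton broth. In-house trays of twofold drug dilutions were stored at −70°C. Overnight colonies gave a final inoculum of about 5 × 10^5 CFU/ml. Plates were read after 18 to 24 h at 37°C.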

Parabacteroides merdae = assay: Antibacterial activity against Parabacteroides merdae isolated from patient with diabetic foot infection after 44 to 48 hrs by agar dilution method; method in brief: as §1
Prevotella bivia = assay: Antibacterial activity against Prevotella bivia isolated from patient with diabetic foot infection assessed as percent resistant isolates after 44 to 48 hrs by agar dilution method
Method in brief: (§4)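 Agar dilution per CLSI M11-A7. Twofold drug dilutions made on the test day and added to molten agar. Replicator-applied inoculum of 10^5 CFU/spot. Drug-free control plates inoculated before and after each drug set. Incubation at 37°C for 44 to 48 h, anaerobic chamber. MIC taken as the lowest concentration giving no growth or a marked change in growth versus controls.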

[5] = test system: Staphylococcus lugdunensis; assay: Antibacterial activity against Staphylococcus lugdunensis isolated from patient with diabetic foot infection after 18 to 24 hrs by broth microdilution method
Method in brief: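 Subcultured on Trypticase soy blood agar, then broth microdilution in cation-adjusted Mueller-Hinton broth. Trays were made in-house with serial twofold drug dilutions and stored at −70°C. Inoculum was colonies from overnight growth, final approximately 5 × 10^5 CFU/ml. MIC was read after 18 to 24 h at 37°C. QC strains: S. aureus ATCC 29213 and E. coli ATCC 25922.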

[6] = test system: Enterocloster clostridioformis; assay: Antibacterial activity against Clostridium clostridioforme isolated from patient with diabetic foot infection assessed as percent resistant isolates after 44 to 48 hrs by agar dilution method; method in brief: as §4
Proteus vulgaris = assay: Antibacterial activity against Proteus vulgaris isolated from patient with diabetic foot infection after 18 to 24 hrs by broth microdilution method; method in brief: as §3
[7] = test system: Enterocloster clostridioformis; assay: Antibacterial activity against Clostridium clostridioforme isolated from patient with diabetic foot infection after 44 to 48 hrs by agar dilution method; method in brief: as §1
Proteus mirabilis = assay: Antibacterial activity against Proteus mirabilis isolated from patient with diabetic foot infection after 18 to 24 hrs by broth microdilution method; method in brief: as §3
Escherichia coli = assay: Antibacterial activity against Escherichia coli isolated from patient with diabetic foot infection assessed as percent resistant isolates after 18 to 24 hrs by broth microdilution method; method in brief: as §2
Anaerococcus tetradius = assay: Antibacterial activity against Anaerococcus tetradius isolated from patient with diabetic foot infection after 44 to 48 hrs by agar dilution method; method in brief: as §1
Bacteroides ovatus = assay: Antibacterial activity against Bacteroides ovatus isolated from patient with diabetic foot infection assessed as percent resistant isolates after 44 to 48 hrs by agar dilution method; method in brief: as §4
Klebsiella aerogenes [8] = assay: Antibacterial activity against Enterobacter aerogenes isolated from patient with diabetic foot infection assessed as percent resistant isolates after 18 to 24 hrs by broth microdilution method; method in brief: as §2
Phocaeicola vulgatus = assay: Antibacterial activity against Bacteroides vulgatus isolated from patient with diabetic foot infection after 44 to 48 hrs by agar dilution method; method in brief: as §1
[9] = test system: Porphyromonas asaccharolytica; assay: Antibacterial activity against Porphyromonas asaccharolyticus isolated from patient with diabetic foot infection after 44 to 48 hrs by agar dilution method; method in brief: as §1
Clostridium cadaveris [10] = assay: Antibacterial activity against Clostridium cadaveris isolated from patient with diabetic foot infection assessed as percent resistant isolates after 44 to 48 hrs by agar dilution method; method in brief: as §4
[11] = test system: Peptostreptococcus anaerobius; assay: Antibacterial activity against Peptostreptococcus anaerobius isolated from patient with diabetic foot infection after 44 to 48 hrs by agar dilution method; method in brief: as §1
Enterobacter cloacae = assay: Antibacterial activity against Enterobacter cloacae isolated from patient with diabetic foot infection after 18 to 24 hrs by broth microdilution method; method in brief: as §3
[12] = test system: Clostridium malenominatum; assay: Antibacterial activity against Clostridium malenominatum isolated from patient with diabetic foot infection assessed as percent resistant isolates after 44 to 48 hrs by agar dilution method; method in brief: as §4
Corynebacterium xerosis = assay: Antibacterial activity against Corynebacterium xerosis isolated from patient with diabetic foot infection assessed as percent resistant isolates after 48 hrs by broth microdilution method
Method in brief: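 Isolates subcultured on Trypticase soy blood agar. Broth microdilution in cation-adjusted Mueller-Hinton broth with lysed horse blood, using in-house twofold dilution trays stored at −70°C. Inoculum from overnight colonies at about 5 × 10^5 CFU/ml final. Read after 18 to 24 h at 37°C, up to 48 h for some Corynebacterium strains.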

[Clostridium] innocuum = Antibacterial activity against Clostridium innocuum isolated from patient with diabetic foot infection after 44 to 48 hrs by agar dilution method; method in brief: as §1
Porphyromonas somerae = assay: Antibacterial activity against Porphyromonas somerae isolated from patient with diabetic foot infection assessed as percent resistant isolates after 44 to 48 hrs by agar dilution method; method in brief: as §4
Clostridium cadaveris [13] = assay: Antibacterial activity against Clostridium cadaveris isolated from patient with diabetic foot infection after 44 to 48 hrs by agar dilution method; method in brief: as §1
Anaerococcus vaginalis = assay: Antibacterial activity against Anaerococcus vaginalis isolated from patient with diabetic foot infection assessed as percent resistant isolates after 44 to 48 hrs by agar dilution method; method in brief: as §4
Corynebacterium striatum = assay: Antibacterial activity against Corynebacterium striatum isolated from patient with diabetic foot infection after 48 hrs by broth microdilution method
Method in brief: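 Isolates were subcultured on Trypticase soy blood agar. Broth microdilution used cation-adjusted Mueller-Hinton broth with lysed horse blood, in-house trays of twofold drug dilutions stored at −70°C. Colonies from overnight growth gave a final inoculum of about 5 × 10^5 CFU/ml. Trays were read after 18 to 24 h at 37°C, up to 48 h for some strains.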

`C[C@@H](O)[C@H]1C(=O)N2C(C(=O)O)=C(S[C@@H]3CN[C@H](C(=O)N(C)C)C3)[C@H](C)[C@H]12` [MEROPENEM] showed an MIC50 [1] of 0.06 µg/mL (≈ 0.156 µM), an MIC90 [1] of 1 µg/mL (≈ 2.61 µM) and an Activity [2] of 73%. It also gave an Activity [3] of 0%, an MIC50 (Klebsiella aerogenes [4]) of 0.06 µg/mL (≈ 0.156 µM) and an MIC90 (Klebsiella aerogenes [4]) of 0.5 µg/mL (≈ 1.3 µM). The MIC50 (Parabacteroides merdae) was 0.25 µg/mL (≈ 0.652 µM), the MIC90 (Parabacteroides merdae) was 1 µg/mL (≈ 2.61 µM) and the Activity (Prevotella bivia) was 0%. For the same compound, the MIC50 [5] was 0.25 µg/mL (≈ 0.652 µM), the MIC90 [5] was 0.5 µg/mL (≈ 1.3 µM) and the Activity [6] was 0%. The MIC50 (Proteus vulgaris) was 0.06 µg/mL (≈ 0.156 µM), the MIC90 (Proteus vulgaris) was 0.125 µg/mL (≈ 0.326 µM) and the MIC50 [7] was 0.06 µg/mL (≈ 0.156 µM). For the same compound, the MIC90 [7] was 1 µg/mL (≈ 2.61 µM), the MIC50 (Proteus mirabilis) was 0.06 µg/mL (≈ 0.156 µM) and the MIC90 (Proteus mirabilis) was 0.125 µg/mL (≈ 0.326 µM). The Activity (Escherichia coli) was 0%, the MIC50 (Anaerococcus tetradius) was 0.03 µg/mL (≈ 0.0782 µM) and the MIC90 (Anaerococcus tetradius) was 0.125 µg/mL (≈ 0.326 µM). For the same compound, the Activity (Bacteroides ovatus) was 0%, the Activity (Klebsiella aerogenes [8]) was 0% and the MIC50 (Phocaeicola vulgatus) was 0.25 µg/mL (≈ 0.652 µM). For the same compound, the MIC90 (Phocaeicola vulgatus) was 1 µg/mL (≈ 2.61 µM), the MIC50 [9] was no more than 0.015 µg/mL and the MIC90 [9] was no more than 0.015 µg/mL. For the same compound, the Activity (Clostridium cadaveris [10]) was 0%, the MIC50 [11] was 0.125 µg/mL (≈ 0.326 µM) and the MIC90 [11] was 0.25 µg/mL (≈ 0.652 µM). It also gave an MIC50 (Enterobacter cloacae) of 0.06 µg/mL (≈ 0.156 µM), an MIC90 (Enterobacter cloacae) of 0.5 µg/mL (≈ 1.3 µM) and an Activity [12] of 0%. For the same compound, the Activity (Corynebacterium xerosis) was 0%, the MIC50 ([Clostridium] innocuum) was 0.06 µg/mL (≈ 0.156 µM) and the MIC90 ([Clostridium] innocuum) was 1 µg/mL (≈ 2.61 µM). For the same compound, the Activity (Porphyromonas somerae) was 0%, the MIC50 (Clostridium cadaveris [13]) was 0.06 µg/mL (≈ 0.156 µM) and the MIC90 (Clostridium cadaveris [13]) was 1 µg/mL (≈ 2.61 µM). It also gave an Activity (Anaerococcus vaginalis) of 0%, an MIC50 (Corynebacterium striatum) of 0.125 µg/mL (≈ 0.326 µM) and an MIC90 (Corynebacterium striatum) of 0.25 µg/mL (≈ 0.652 µM).
